Measured values as given in ChEMBL document CHEMBL1158816, “Meroterpenes from the ascidian Aplidium aff. densum” (J Nat Prod, 2005).
Values after ≈ are worked out from the molar mass of the structure shown.

Tested on: CCRF-CEM
Test: Cytotoxicity against human wild type CEM cells after 72 hrs
Format: functional, cell-based
Outline: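 CCRF-CEM (CEM-WT) acute lymphoblastic leukemia cells grown in RPMI 1640 with L-glutamine, 10% FCS, penicillin/streptomycin, 5% CO2, 37 °C. Serial dilutions in medium (10^-4 to 1 mg/mL) added to 2 × 10^5 cells/mL without medium renewal. Cells counted with a particle counter over time. IC50 taken at 72 h; triplicate, averaged.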

| Compound | IC50 |
| --- | --- |
| CC(C)=CCCC1(C)C=Cc2cc(O)ccc2O1 (configuration not stated) [CORDIACHROMENE A] | 30 µM |
| CC1=C[C@@H]2c3cc(O)ccc3OC(C)(C)[C@@H]2CC1 [EPICONICOL] | 60 µmol |

Tested on: Micrococcus luteus
Test: Antimicrobial activity against Micrococcus luteus by broth dilution method
Format: functional
Outline: (§1)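 Broth dilution per NCCLS guidelines; compounds in DMSO (at most 5% of total volume) incubated with bacteria (Institut Pasteur strains) in PB medium, 37 °C, 24 h with stirring. Growth read as optical density at 630 nm. Triplicate, averaged. Where growth was absent, medium plated on rich solid medium to tell bacteriostatic from bactericidal.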

| Compound | MIC [µM] |
| --- | --- |
| CC1=CC2C(CC1)C(C)(C)OC21CC(=O)C=CC1=O (configuration not stated) [CONIDIONE] | > 2000 |
| Cc1ccc2c(c1)-c1cc(O)ccc1OC2(C)C [DIDEHYDROCONICOL] | 510 (≈ 123 µg/mL) |
| CC1=C[C@@H]2c3cc(O)ccc3OC(C)(C)[C@@H]2CC1 [EPICONICOL] | 130 (≈ 31.8 µg/mL) |

Next, values leading:

| MIC [µM] | Compound |
| --- | --- |
| 510 (≈ 125 µg/mL) | CC(C)=CCCC1(C)C=Cc2cc(O)ccc2O1 (configuration not stated) [CORDIACHROMENE A] |
| > 2000 | COC(C)(C)[C@H]1CCC(C)=C[C@H]1c1cc(O)ccc1O [METHOXYCONIDIOL] |

Tested on: Escherichia coli
Test: Antimicrobial activity against Escherichia coli by broth dilution method
Format: functional
Outline: as §1

| Compound | MIC [µM] |
| --- | --- |
| CC1=CC2C(CC1)C(C)(C)OC21CC(=O)C=CC1=O (configuration not stated) [CONIDIONE] | > 2000 |
| Cc1ccc2c(c1)-c1cc(O)ccc1OC2(C)C [DIDEHYDROCONICOL] | > 2000 |
| CC1=C[C@@H]2c3cc(O)ccc3OC(C)(C)[C@@H]2CC1 [EPICONICOL] | > 2000 |

Continued, values first:

| MIC [µM] | Compound |
| --- | --- |
| > 2000 | CC(C)=CCCC1(C)C=Cc2cc(O)ccc2O1 (configuration not stated) [CORDIACHROMENE A] |
| > 2000 | COC(C)(C)[C@H]1CCC(C)=C[C@H]1c1cc(O)ccc1O [METHOXYCONIDIOL] |
